How the values were obtained:
CYP2C9 = CYP2C9 (Homo sapiens, UniProt P11712); assay: Metabolic stability in presence of human recombinant CYP2C9 at 1 uM after 30 mins; type: ADME
Method in brief: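 Recombinant human CYP2C9 (Bactosomes), 5 pmol per reaction, in […] buffer pH 7.4 with 1 mM NADPH. Compound 1 µM, added in acetonitrile (2.5% final). 10 min preincubation at 37 °C, reaction started with NADPH, sampled at 0 and 30 min, stopped with ice-cold acetonitrile. Parent remaining quantified by LC/MS/MS as % metabolized. Run in duplicate.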

[1] = target: Prostaglandin G/H synthase 1 (Homo sapiens) (UniProt P23219); conditions: at 100 µM;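 further: recombinant human COX-1 enzyme, activity read out as PGE2 production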
Chain of Prostaglandin G/H synthase 1 (Homo sapiens) (P23219 whole entry): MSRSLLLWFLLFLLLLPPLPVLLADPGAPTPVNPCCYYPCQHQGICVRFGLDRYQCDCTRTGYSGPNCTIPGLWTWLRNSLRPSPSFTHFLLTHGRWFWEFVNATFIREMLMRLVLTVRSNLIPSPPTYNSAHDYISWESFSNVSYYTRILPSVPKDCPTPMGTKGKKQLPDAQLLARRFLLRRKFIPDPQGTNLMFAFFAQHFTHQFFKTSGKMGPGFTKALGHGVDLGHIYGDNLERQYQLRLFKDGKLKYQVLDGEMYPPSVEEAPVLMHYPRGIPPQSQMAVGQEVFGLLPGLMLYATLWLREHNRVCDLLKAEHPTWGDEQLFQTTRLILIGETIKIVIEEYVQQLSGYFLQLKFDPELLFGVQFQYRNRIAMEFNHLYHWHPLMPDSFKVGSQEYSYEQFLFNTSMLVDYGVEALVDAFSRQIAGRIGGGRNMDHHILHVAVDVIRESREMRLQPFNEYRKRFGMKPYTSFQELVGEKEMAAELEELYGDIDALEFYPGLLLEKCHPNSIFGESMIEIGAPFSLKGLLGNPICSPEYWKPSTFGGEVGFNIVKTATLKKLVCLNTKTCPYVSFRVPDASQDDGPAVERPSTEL

[2] = target: T1, Prostaglandin G/H synthase 2 (Homo sapiens) (UniProt P35354); conditions: at 100 µM;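 further: recombinant enzyme assay, activity read out as PGE2 generation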
T1 sequence (whole entry): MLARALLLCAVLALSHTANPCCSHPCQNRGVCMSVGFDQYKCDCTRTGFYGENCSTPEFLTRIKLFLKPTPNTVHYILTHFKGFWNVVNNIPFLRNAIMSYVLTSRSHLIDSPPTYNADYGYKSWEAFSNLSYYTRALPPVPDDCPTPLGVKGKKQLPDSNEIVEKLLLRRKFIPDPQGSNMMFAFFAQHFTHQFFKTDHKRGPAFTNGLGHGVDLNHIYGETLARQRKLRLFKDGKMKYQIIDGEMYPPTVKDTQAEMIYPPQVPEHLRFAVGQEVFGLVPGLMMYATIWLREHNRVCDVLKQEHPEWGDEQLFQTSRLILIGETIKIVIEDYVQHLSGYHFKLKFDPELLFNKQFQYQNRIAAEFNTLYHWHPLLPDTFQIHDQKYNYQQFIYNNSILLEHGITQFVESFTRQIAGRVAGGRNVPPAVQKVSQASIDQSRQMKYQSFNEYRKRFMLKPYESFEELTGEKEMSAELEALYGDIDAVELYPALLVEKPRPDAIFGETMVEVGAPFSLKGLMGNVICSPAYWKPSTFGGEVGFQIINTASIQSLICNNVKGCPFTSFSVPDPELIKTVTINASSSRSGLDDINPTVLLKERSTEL

Chain of CYP2C9 (P11712 whole entry): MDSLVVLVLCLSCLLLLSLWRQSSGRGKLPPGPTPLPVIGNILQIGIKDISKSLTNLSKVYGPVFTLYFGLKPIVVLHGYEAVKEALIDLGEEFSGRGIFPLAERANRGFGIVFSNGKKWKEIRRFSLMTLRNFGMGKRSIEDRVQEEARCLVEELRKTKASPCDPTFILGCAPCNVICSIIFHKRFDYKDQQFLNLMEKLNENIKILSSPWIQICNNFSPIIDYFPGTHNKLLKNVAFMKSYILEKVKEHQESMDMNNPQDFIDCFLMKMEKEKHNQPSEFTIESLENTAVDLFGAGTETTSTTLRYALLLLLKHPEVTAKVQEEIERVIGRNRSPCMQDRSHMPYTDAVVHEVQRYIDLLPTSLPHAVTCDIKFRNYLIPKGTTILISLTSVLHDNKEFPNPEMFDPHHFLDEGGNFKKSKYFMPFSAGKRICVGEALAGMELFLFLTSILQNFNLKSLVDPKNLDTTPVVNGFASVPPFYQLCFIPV

SMILES | metabolized at 0.5 h, 1 µM (CYP2C9) [%] | inhibition [1] [%] | inhibition [2] [%]
NS(=O)(=O)c1ccc(-n2nc(C(F)(F)F)cc2-c2ccc(C(F)(F)F)cc2)cc1 | 0 | – | –
Cc1ccc(-c2cc(C(F)(F)F)nn2-c2ccc(S(N)(=O)=O)cc2)cc1 [CELECOXIB] | 94 | – | –
O=C(O)Cc1ccc(-n2nc(C(F)(F)F)cc2-c2ccc(C(F)(F)F)cc2)cc1 | 4 | 96 | 93
Cc1ccc(-c2cc(C(=O)O)nn2-c2ccc(S(N)(=O)=O)cc2)cc1 | 61 | 66 | 43
CCOC(=O)c1ccc(-n2nc(C(F)(F)F)cc2-c2ccc(C)cc2)cc1 | 88 | 55 | 87
Cc1ccc(-c2cc(-c3ccccc3)nn2-c2ccc(S(N)(=O)=O)cc2)cc1 | 49 | 100 | 92
CCOC(=O)c1ccc(-n2nc(C(F)(F)F)cc2-c2ccc(C(F)(F)F)cc2)cc1 | 2 | 55 | 96
Cc1ccc(-c2cc(C(F)(F)F)nn2-c2ccc(C(=O)O)cc2)cc1 | 29 | 67 | 26
O=C(O)c1ccc(-n2nc(C(F)(F)F)cc2-c2ccc(C(F)(F)F)cc2)cc1 | 29 | 28 | 6

Further lines, results first:

metabolized at 0.5 h, 1 µM (CYP2C9) [%] | inhibition [1] [%] | inhibition [2] [%] | SMILES
10 | 88 | 95 | Cc1ccc(-c2cc(C(F)(F)F)nn2-c2ccc(CC(=O)O)cc2)cc1
48 | 82 | 99 | Cc1ccc(-c2cc(C(F)(F)F)nn2-c2ccc([S+](C)[O-])cc2)cc1 (stereo unspecified)
30 | – | – | Cc1ccc(-c2cc(C(F)(F)F)nn2-c2ccc(C)cc2)cc1
81 | 99 | 92 | Cc1ccc(-c2cc(C(F)(F)F)nn2-c2ccc(S(C)(=O)=O)cc2)cc1
87 | 95 | 99 | CSc1ccc(-n2nc(C(F)(F)F)cc2-c2ccc(C)cc2)cc1
